# Bioassay records deposited in PubChem BioAssay by Sanford-Burnham Center for Chemical Genomics.
# Rows were chosen to be rich in hits. Some 2.5% of all compounds tested hit in one or more screens of this group.
# SENP8 block-1 = SENP8 protease inhibitors, primary screen, biochemical, luminescence | Sentrin-specific protease 8 (Homo sapiens), Q96LD8 | purified SENP8, Z-RLRGG-aminoluciferin cleavage | inhibition, % at 10 µM | 330,000 tested, 1.2% active | AID 2540, 2010; in the data active = inhibition above about 50%
# SENP7 block = SENP7 protease inhibitors, primary screen, biochemical, luminescence, uHTS; Sentrin-specific protease 7 (Homo sapiens), Q9BQF6; recombinant SENP7, Z-RLRGG-aminoluciferin luminescence, 40 min; inhibition, % at 5 µM; 330,000 tested, 1.5% active;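 active = inhibition above about 50% at the single test dose, limit read from the data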
# Target sequence (Q9BQF6 706-1050 limits assumed): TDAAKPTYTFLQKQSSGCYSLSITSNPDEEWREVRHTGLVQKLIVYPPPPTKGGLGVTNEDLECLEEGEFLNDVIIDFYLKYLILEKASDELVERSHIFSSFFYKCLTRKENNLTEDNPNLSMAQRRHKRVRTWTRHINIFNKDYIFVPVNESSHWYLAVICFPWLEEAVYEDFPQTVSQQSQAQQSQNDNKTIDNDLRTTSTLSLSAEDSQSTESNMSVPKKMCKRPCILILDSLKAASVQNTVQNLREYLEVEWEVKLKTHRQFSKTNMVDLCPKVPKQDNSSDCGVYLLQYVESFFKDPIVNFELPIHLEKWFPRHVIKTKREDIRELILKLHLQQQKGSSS
# SENP6 inh = SENP6 protease inhibitors, primary screen, biochemical, luminescence, uHTS | AID 2599, 2010 | inhibition, % at 10 µM | Sentrin-specific protease 6 (Homo sapiens), Q9GZR1 | Recombinant SENP6 catalytic domain, aminoluciferin luminescence | 330,000 tested, 1.8% active;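 active = inhibition above about 50% at the single tested dose, limit read from the data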
# SENP8 block-2 = human SENP8 protease inhibitors, primary screen, biochemical, fluorescence, Nedd8 protein substrate, uHTS. Sentrin-specific protease 8 (Homo sapiens), Q96LD8. recombinant SENP8. inhibition, % at 20 µM. 360,000 tested, 0.64% active. AID 602440, 2012; in the data active = inhibition mostly above about 40%, no sharp cut-off; inactive = mostly below about 27%
# SENP1 inh = human SENP1 catalytic domain inhibitors, primary screen, biochemical, FRET, uHTS; recombinant SENP1 catalytic domain, CyPet-SUMO1-YPet FRET cleavage; 360,000 tested, 0.21% active; inhibition, % at 10 µM; Sentrin-specific protease 1 (Homo sapiens), Q9P0U3;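 active = inhibition at least 30% at 10 µM, raw YFP signal under a set limit, fluorescence ratio 0.5 to 1.5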
#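 Assay system: hSENP1 catalytic domain, recombinant. Amount: SENP1 enzyme, 20 pM final. Schedule: 50 min reaction, RT, dark. Technique: FRET, CFP and YFP emission. Control set: no-enzyme wells low, DMSO-plus-enzyme wells high control.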
# SENP8 conf = SENP8 protease inhibitors, retest, confirmation, biochemical, luminescence, single concentration; shares compounds with SENP7 block; Recombinant SENP8, Z-RLRGG-aminoluciferin luminescence, 60 min; inhibition, % at 12.5 µM; 6,200 tested, 40% active;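 active = mean inhibition across replicates above about 50%, limit read from the data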
# SENP6 conf = SENP6 protease inhibitors, confirmation, biochemical, luminescence, single concentration. 6,200 tested, 58% active. shares compounds with SENP7 block. recombinant SENP6, Z-RLRGG-aminoluciferin luminescence. inhibition, % at 12.5 µM. AID 488915, 2010
# SENP7 confirm = SENP7 protease inhibitors, retest, confirmation, biochemical, luminescence, single concentration | shares compounds with SENP7 block | inhibition, % at 12.5 µM | recombinant SENP7, Z-RLRGG-aminoluciferin luminescence, 40 min | 6,200 tested, 69% active | AID 488917, 2010
# Casp3 select = caspase-3 protease inhibitors, confirmation, selectivity assay for SENP inhibitor project, biochemical, single concentration | shares compounds with SENP7 block | purified caspase-3, Z-DEVD-aminoluciferin luminescence, 60 min | inhibition, % at 12.5 µM | 6,200 tested, 60% active | AID 488918, 2010;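 active = mean inhibition above about 50%, limit read from the data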
# Target sequence (P42574 28-227 limits assumed): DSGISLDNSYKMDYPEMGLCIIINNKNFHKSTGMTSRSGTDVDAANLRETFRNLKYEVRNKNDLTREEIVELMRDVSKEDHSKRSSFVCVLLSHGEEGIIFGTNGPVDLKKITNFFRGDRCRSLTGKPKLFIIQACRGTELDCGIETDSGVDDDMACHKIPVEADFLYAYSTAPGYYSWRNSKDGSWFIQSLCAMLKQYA
# SENP luc ctr = counter-screen for SENP inhibitors: luminescence interference; shares compounds with SENP7 block; Pre-incubated SENP8/Z-RLRGG-aminoluciferin, luciferase luminescence interference; inhibition, % at 12.5 µM; 6,200 tested, 39% active; AID 488919;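 active = mean inhibition above about 50% when retested at one dose, limit read from the data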
# Hits are given with their value; - = inactive; . = not tested or not shown.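 The calls were made as follows, unless noted: active = mean inhibition above about 50% in the one-dose retest (limit read from the data); inactive = the rest.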
SMILES,SENP8 block-1,SENP7 block,SENP6 inh,SENP8 block-2,SENP1 inh,SENP8 conf,SENP6 conf,SENP7 confirm,Casp3 select,SENP luc ctr
Cn1cccc1C(=O)Nc1ccc(N2CCOCC2)cc1,-,62.0,-,-,-,58.8,53.6,82.3,84.7,-
O=C(NCc1ccco1)c1cc2ccc(O)cc2oc1=O,95,96,98,-,-,99,100,103,99,99
CC(C)OC(=O)CSc1nnc(CNc2ccc(Cl)cc2)n1C,-,-,-,-,-,.,.,.,.,.
Cc1[nH]n(C(N)=S)c(=O)c1N=Nc1cc(-c2ccc(Br)cc2)[nH]n1,55,-,69,-,-,-,-,-,-,-
COc1ccc(CNC(=O)CC2C[C@H](C(=O)N3CCCCC3)[C@@]3(C)c4[nH]c5ccccc5c4CCN3C2=O)cc1OC (some centres undefined),-,-,-,-,-,.,.,.,.,.
CC(=O)Oc1ccc2cc(-c3ccccc3)c(=O)oc2c1,86,85,93,-,-,-,-,50,-,-
CC(=O)C1=C(c2ccc(Br)cc2)C(=O)c2ccccc2C1=O,.,.,.,-,-,.,.,.,.,.
CC(=O)N1c2ccccc2N=C(c2ccc(C(F)(F)F)cc2)C1C(=O)NC1CCCC1 (centres undefined),.,.,.,-,-,.,.,.,.,.
Cc1nc(NC(=O)c2ccccc2)sc1-c1csc(NCCc2ccccc2)n1,-,57,63,-,-,-,-,-,-,-
CC(C)C[C@H](NC(=O)/C=C/[C@H]1O[C@@H](n2ccc(=O)[nH]c2=O)[C@H](O)[C@@H]1O)C(=O)O,.,.,.,-,-,.,.,.,.,.
COc1ccc(C(=O)Nc2ccc(N3CCCC3)cc2)cc1Br,59.9,-,63.7,-,-,-,-,-,-,-
O=C(Nc1ccsc1C(=O)O)c1cccc(C(F)(F)F)c1,69,-,75,-,-,82,82,92,80,83
Cc1[nH]n(C(N)=S)c(=O)c1N=Nc1cccc([N+](=O)[O-])c1C,88,71,96,-,-,96,95,102,92,88
CCn1nccc1C(=O)Nc1ccc(C)c(C)c1,65.4,82.0,70.2,-,-,69.0,63.5,90.7,83.8,75.0
CCCC(=O)Nc1ccc(C2C(=O)c3ccccc3C2=O)cc1,56,-,75,-,-,-,80,94,93,80
Cc1csc2nc(CSc3nncn3-c3ccccc3)c(Br)n12,-,-,-,-,-,.,.,.,.,.
N#Cc1c(NC(=O)/C=C/c2ccco2)sc2c1CCCC2,.,.,.,-,-,.,.,.,.,.
Cc1ccc(C2=NN(CCC#N)C(=O)CO2)cc1,-,-,-,-,-,.,.,.,.,.
CCOC(=O)N=S(N)(=O)c1ccc(Cl)cc1 (centres undefined),50.7,-,-,-,-,-,-,-,-,-
COc1ccc2c(c1OC)C(=O)OC2Nc1nc(-c2ccc(-c3ccccc3)cc2)cs1 (centres undefined),69,63,83,-,-,51,-,56,-,74
Cc1ccoc1C(=O)Nc1ccc2ccccc2c1,96.3,99.5,97.4,-,-,95.8,98.2,102.3,95.6,91.5
CC1OC(Nc2cccc3ccccc23)C(O)C(O)C1O (centres undefined),89.2,-,95.1,-,-,-,51.9,-,-,-
Fc1ccc2nc(N3CCOCC3)sc2c1,-,-,-,-,-,.,.,.,.,.
COc1ccc(-c2cn[nH]c2C)cc1,-,-,-,-,-,.,.,.,.,.
CN(C(=O)COC(=O)Cc1ccc(Br)cc1)c1c(N)n(Cc2ccccc2)c(=O)[nH]c1=O,.,.,.,-,-,.,.,.,.,.
SMILES,SENP8 block-1,SENP7 block,SENP6 inh,SENP8 block-2,SENP1 inh,SENP8 conf,SENP6 conf,SENP7 confirm,Casp3 select,SENP luc ctr
COC(=O)c1ccc2nc(-c3ccc(OC)c(OC)c3)c(CC3CCCCC3)n2c1,.,.,.,-,-,.,.,.,.,.
CCOC(=O)c1ccc(NC(=S)Nc2ccc(Br)cc2N)cc1,-,-,-,-,-,.,.,.,.,.
COc1ccc(-c2cn3nc(SCC(=O)NC4CCCCC4)ccc3n2)cc1,-,61,-,-,-,-,-,-,-,-
O=C(Nc1nc2ccccc2[nH]1)c1ccccc1O,82,92,88,-,-,-,80,64,92,-
N#C/C(=C\c1ccc(Cl)c([N+](=O)[O-])c1)c1ccccn1,-,-,-,-,-,.,.,.,.,.
O=C(O)c1ccc(-c2nc3ccccc3s2)o1,76.9,78.2,90.9,-,-,87.0,83.8,92.5,61.3,82.1
COc1ccc(-c2cc3nc(CCl)[nH]c(=O)c3s2)cc1,83,59,94,-,-,66,91,70,82,-
COc1ccc(NC(=O)n2ncc3cc(Cl)ccc32)cc1OC,-,-,60,-,-,-,59,-,-,-
Cc1ccccc1CCN(C(=O)c1csnn1)C(C(=O)NC1CCCC1)c1ccncc1 (centres undefined),-,-,-,-,-,.,.,.,.,.
CCCc1cc(-c2ccc3c(c2)COc2c4ccccc4nn2-3)on1,89,91,93,-,-,-,-,-,64,-
CCCOc1cccn2c(N(C)C(=O)c3ccccc3F)c(CC)nc12,.,.,.,-,-,.,.,.,.,.
Cc1ccsc1C(=O)Nc1ccc2c(c1)OCCO2,85,92,86,-,-,90,90,99,95,91
Cc1cccc(/C=c2\s/c(=C\C(=O)C(C)(C)C)[nH]c2=O)c1,-,-,-,-,-,.,.,.,.,.
CCOC(=O)C1=C(COC(=O)C2CC(=O)N(c3ccccc3CC)C2)NC(=O)NC1C (centres undefined),.,.,.,-,-,.,.,.,.,.
C#CC(C)OC(=O)Nc1cnccc1C(F)(F)F (centres undefined),-,-,-,-,-,.,.,.,.,.
Cc1ccccc1/C(N)=N/OC(=O)/C=C/c1ccccc1,-,60,67,-,-,51,52,83,71,64
CCc1sc(C(=O)Nc2ncccc2O)cc1C,-,66,69,-,-,62,59,87,83,64
